In ChEMBL document CHEMBL3813699, “Structure-Activity Relationships of a Diverse Class of Halogenated Phenazines That Targets Persistent, Antibiotic-Tolerant Bacterial Biofilms and Mycobacterium tuberculosis” (J Med Chem, 2016):
Values after ≈ are worked out from the molar mass of the structure shown.

How the values were obtained:
[1] = Metal chelating activity assessed as soluble Cu2+-compound complex formation by UV-vis spectroscopic analysis; type: physicochemical
Method in brief: (§1)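 UV-vis monitoring after adding 0.5 equivalents CuSO4 or ammonium iron(II) sulfate to stirred 10 mM ligand in DMSO; Cu stoichiometry from free ligand remaining after 2 h room-temperature stirring with varying CuSO4 in methanol, filtered, redissolved in DMSO, A440 against calibration curve.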

[2] = tested on: Staphylococcus aureus; assay: Antibacterial activity against methicillin-resistant Staphylococcus aureus BAA-1707 incubated for 16 to 18 hrs by broth microdilution method; type: functional
[3] = tested on: Enterococcus faecium; assay: Antibacterial activity against vancomycin-resistant Enterococcus faecium ATCC 700221 incubated for 16 to 18 hrs by broth microdilution method; type: functional
[4] = tested on: Staphylococcus epidermidis; assay: Antibacterial activity against methicillin-resistant Staphylococcus epidermidis ATCC 35984 incubated for 16 to 18 hrs by broth microdilution method; type: functional
[5] = tested on: Staphylococcus aureus; assay: Antibiofilm activity against methicillin-resistant Staphylococcus aureus isolate 2 assessed as biofilm eradication incubated for 24 hrs by CBD assay; type: functional; details: for MBC: Staphylococcus aureus, isolate 2, 24 h
Method in brief: (§2)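 Calgary Biofilm Device: pegs inoculated with mid-log culture diluted 1,000-fold in TSB + 0.5% glucose, 24 h 37 °C; washed pegs challenged with 2-fold dilutions 24 h 37 °C; pegs moved to fresh TSBG 24 h; MBEC = lowest concentration leaving no turbidity; 2–6 independent experiments.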

[6] = tested on: Staphylococcus aureus; assay: Antibacterial activity against methicillin-resistant Staphylococcus aureus BAA-44 incubated for 16 to 18 hrs by broth microdilution method; type: functional
[7] = tested on: Staphylococcus epidermidis; assay: Antibacterial activity against methicillin-resistant Staphylococcus epidermidis ATCC 35984 assessed as biofilm eradication incubated for 24 hrs by CBD assay; type: functional; details: for MBC: Staphylococcus epidermidis, ATCC 35984, 24 h; method in brief: as §2
[8] = Metal chelating activity assessed as soluble Fe2+-compound complex formation by UV-vis spectroscopic analysis; type: physicochemical; method in brief: as §1
[9] = tested on: Staphylococcus epidermidis; assay: Antibacterial activity against Staphylococcus epidermidis ATCC 12228 incubated for 16 to 18 hrs by broth microdilution method; type: functional
[10] = tested on: HeLa; assay: Cytotoxicity against human HeLa cells after 24 hrs by LDH release assay; type: cell-based
Method in brief: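 HeLa in DMEM + 10% FBS, 37 °C 5% CO2, at 70–80% confluence treated with 25, 50, 100 µM for 24 h; DMSO vehicle; Triton X-100 2% v/v max-LDH control, medium-only negative; supernatant with LDH reaction mix 30 min room temperature, stopped, absorbance 490 nm.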

[11] = tested on: Mycobacterium tuberculosis; assay: Antibacterial activity against Mycobacterium tuberculosis H37Ra ATCC 25177 after 7 days by two-fold serial dilution method; type: functional; details: H37Ra ATCC 25177, 168 h
[12] = tested on: Enterococcus faecium; assay: Antibiofilm activity against […]-resistant Enterococcus faecium ATCC 700221 assessed as biofilm eradication incubated for 24 hrs by CBD assay; type: functional; details: for MBC: Enterococcus faecium, ATCC 700221, 24 h; method in brief: as §2
[13] = tested on: Staphylococcus aureus; assay: Ratio of MBEC to MBC for methicillin-resistant Staphylococcus aureus clinical isolate 2 biofilm eradication; type: functional
Method in brief: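 From the same CBD challenge plate, MBC taken by subculturing 20 µL into 180 µL TSBG overnight at 37 °C (no turbidity); MBEC from recovered pegs in fresh TSBG 24 h; ratio MBEC:MBC against MRSA-2.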

[14] = tested on: Staphylococcus aureus; assay: Antibacterial activity against methicillin-resistant Staphylococcus aureus clinical isolate 2 incubated for 16 to 18 hrs by broth microdilution method; type: functional
[15] = tested on: Staphylococcus aureus; assay: Antibiofilm activity against methicillin-resistant Staphylococcus aureus BAA-1707 assessed as biofilm eradication incubated for 24 hrs by CBD assay; type: functional; details: for MBC: Staphylococcus aureus, BAA-1707, 24 h; method in brief: as §2
[16] = tested on: Staphylococcus aureus; assay: Antibiofilm activity against methicillin-resistant Staphylococcus aureus BAA-44 assessed as biofilm eradication incubated for 24 hrs by CBD assay; type: functional; details: for MBC: Staphylococcus aureus, BAA-44, 24 h; method in brief: as §2
[17] = tested on: Staphylococcus aureus; assay: Antibacterial activity against methicillin-resistant Staphylococcus aureus clinical isolate 2 incubated for 16 hrs by broth microdilution method in presence of Fe2+; type: functional; details: isolate 2, 16 h
[18] = Induction of hemolysis in human RBC at 200 uM incubated for 1 hr; type: cell-based, Erythrocyte; details: red blood cells, read-out: Activity
Method in brief: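 Human RBCs (EDTA), washed three times in Tris-buffered saline pH 7.2; 2% hRBC with compound at final 200 µM, 1 h 37 °C; supernatant OD405; % hemolysis relative to DMSO (0%) and Triton X (100%).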

[19] = tested on: Staphylococcus aureus; assay: Antibacterial activity against methicillin-resistant Staphylococcus aureus clinical isolate 2 incubated for 16 hrs by broth microdilution method in presence of tiron; type: functional; details: isolate 2, 16 h
[20] = Aqueous solubility of compound in media after 16 hrs; type: physicochemical
[21] = tested on: Staphylococcus aureus; assay: Antibacterial activity against methicillin-resistant Staphylococcus aureus clinical isolate 2 incubated for 16 hrs by broth microdilution method in presence of Cu2+; type: functional; details: isolate 2, 16 h
[22] = tested on: Staphylococcus aureus; assay: Ratio of MIC for methicillin-resistant Staphylococcus aureus clinical isolate 2 in absence and presence of Cu2+; type: functional
[23] = tested on: Staphylococcus aureus; assay: Antibacterial activity against methicillin-resistant Staphylococcus aureus clinical isolate 2 incubated for 16 hrs by broth microdilution method; type: functional; details: isolate 2, 16 h
[24] = tested on: Staphylococcus aureus; assay: Ratio of MIC for methicillin-resistant Staphylococcus aureus clinical isolate 2 in absence and presence of tiron; type: functional; set-up: scale not given here
[25] = Dissociation constant, pKa of compound; type: physicochemical

For `Cc1ccc2c(Br)cc(Br)c(O)c2n1` [BROQUINALDOL], the Activity [1] was “Active”, the MIC [2] was 0.78 µM (≈ 0.247 µg/mL) and the MIC [3] was 2.35 µM (≈ 0.745 µg/mL). It also gave an MIC [4] of 0.3 µM (≈ 0.0951 µg/mL), an MBEC [5] of 188 µM and an MBC [5] of 23.5 µM (≈ 7.45 µg/mL). For the same compound, the MIC [6] was 0.78 µM (≈ 0.247 µg/mL), the MBEC [7] was 93.8 µM and the MBC [7] was 9.38 µM (≈ 2.97 µg/mL). The Activity [8] was “Active”, the MIC [9] was 0.78 µM (≈ 0.247 µg/mL) and the IC50 [10] was greater than 100 µM. For the same compound, the MIC [11] was 25 µM (≈ 7.92 µg/mL), the MBEC [12] was 1.5 µM and the MBC [12] was 2 µM (≈ 0.634 µg/mL).
With `CO[C@H]1/C=C/O[C@@]2(C)Oc3c(C)c(O)c4c(O)c(c(/C=N/N5CCN(C)CC5)c(O)c4c3C2=O)NC(=O)/C(C)=C\C=C\[C@H](C)[C@H](O)[C@@H](C)[C@@H](O)[C@@H](C)[C@H](OC(C)=O)[C@@H]1C` [RIFAMPIN] the MIC [4] was 0.1 µM (≈ 0.0823 µg/mL), the MBEC [5] was 46.9 µM and the MBC [5] was 2 µM (≈ 1.65 µg/mL). For the same compound, the Ratio [13] was greater than 23, the MBEC [7] was 15.6 µM and the MBC [7] was 3 µM (≈ 2.47 µg/mL). The MIC [9] was 0.1 µM (≈ 0.0823 µg/mL) and the MIC [14] was 0.1 µM (≈ 0.0823 µg/mL).
Work on `Oc1ccc(I)c2nc3cc(Cl)c(Cl)cc3nc12` yielded an MIC [2] of 0.15 µM (≈ 0.0586 µg/mL), an MIC [3] of 3.13 µM (≈ 1.22 µg/mL) and an MIC [4] of 0.78 µM (≈ 0.305 µg/mL). For the same compound, the MBEC [5] was 37.5 µM, the MBC [5] was 25 µM (≈ 9.77 µg/mL) and the MBEC [15] was greater than 200 µM. The MBC [15] was 75 µM (≈ 29.3 µg/mL), the MBEC [7] was 75 µM and the MBC [7] was 9.38 µM (≈ 3.67 µg/mL). It also gave an MBEC [16] greater than 200 µM, an MBC [16] of 75 µM (≈ 29.3 µg/mL) and an MIC [17] of 3.13 µM. For the same compound, the IC50 [10] was greater than 100 µM, the hemolysis at 1 h, 200 µM [18] was 1.4% and the MIC [19] was 0.2 µM. For the same compound, the MIC [11] was 3.13 µM (≈ 1.22 µg/mL), the solubility at 16 h [20] was 200 µM (≈ 78.2 µg/mL) and the MIC [14] was 0.39 µM (≈ 0.152 µg/mL). The MBC [12] was 3.13 µM (≈ 1.22 µg/mL).
With `Oc1c(Br)cc(I)c2nc3ccccc3nc12` the MIC [3] was 6.25 µM (≈ 2.51 µg/mL), the MBEC [5] was 62.5 µM and the MBC [5] was 31.3 µM (≈ 12.6 µg/mL). It also gave an MBEC [15] of 93.8 µM, an MBC [15] of 23.5 µM (≈ 9.42 µg/mL) and an MIC [21] of 50 µM. It also gave an MBEC [7] of 188 µM, an MBC [7] of 11.7 µM (≈ 4.69 µg/mL) and an MBEC [16] of 93.8 µM. It also gave an MBC [16] of 46.9 µM (≈ 18.8 µg/mL), an MIC [17] of 6.25 µM and an IC50 [10] greater than 100 µM. It also gave a hemolysis at 1 h, 200 µM [18] of 2.9%, an MBEC [12] of 5.9 µM and an MBC [12] of 3 µM (≈ 1.2 µg/mL).
With `Oc1cccc2cccnc12` [OXYQUINOLINE] the MIC [21] was 3.13 µM, the Ratio [22] was less than 2 and the MIC [23] was 6.25 µM (≈ 0.907 µg/mL). For the same compound, the Ratio [24] was 16, the MIC [17] was 6.25 µM and the MIC [19] was greater than 100 µM.
Work on `Oc1ccc(Br)c2nc3cc(Cl)c(Cl)cc3nc12` yielded an MIC [2] of 0.3 µM (≈ 0.103 µg/mL), an MIC [3] of 6.25 µM (≈ 2.15 µg/mL) and an MIC [4] of 1.56 µM (≈ 0.537 µg/mL). It also gave an MIC [6] of 1.17 µM (≈ 0.402 µg/mL), an MBEC [7] of 100 µM and an MBC [7] of 37.5 µM (≈ 12.9 µg/mL). It also gave an MIC [23] of 0.78 µM (≈ 0.268 µg/mL), an MIC [9] of 3.13 µM (≈ 1.08 µg/mL) and an IC50 [10] greater than 100 µM. The hemolysis at 1 h, 200 µM [18] was 2.7%, the MIC [11] was 3.13 µM (≈ 1.08 µg/mL) and the solubility at 16 h [20] was 200 µM (≈ 68.8 µg/mL). The pKa [25] was 8.42, the MIC [14] was 0.78 µM (≈ 0.268 µg/mL) and the MBEC [12] was 25 µM. It also gave an MBC [12] of 100 µM (≈ 34.4 µg/mL).
Work on `CN(C)[C@@H]1C(O)=C(C(N)=O)C(=O)[C@@]2(O)C(O)=C3C(=O)c4c(O)cccc4[C@@](C)(O)[C@H]3C[C@@H]12` [TETRACYCLINE] yielded an MIC [21] of 1.56 µM, a Ratio [22] of less than 2 and an MIC [23] of 1.17 µM (≈ 0.52 µg/mL). For the same compound, the MIC [17] was 18.8 µM.
